One molecule from ChEMBL document CHEMBL5705892, “MK-2206, an allosteric Akt inhibitor, enhances antitumor efficacy by standard chemotherapeutic agents or molecular targeted drugs in vitro and in vivo” (Mol Cancer Ther, 2010) can be followed below.

The subject of data set [1] is BT-474. The data set can be described thus: Synergistic antiproliferative activity against human BT-474 cells assessed as combination index at ED90 measured after 72 hrs in presence of docetaxel by celltiter-glo assay. The class given is functional. The method, boiled down:
(§1)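 Cells grown in RPMI 1640 with 10% heat-inactivated FBS at 37°C, 5% CO₂. Seeded at 2 to 3 × 10³ per well; drugs added 24 h later. […] Viability read as cellular ATP by CellTiter-Glo. CI calculated by Chou–Talalay from median-effect plots at ED50, ED75 and ED90.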
For orientation: ATP-based viability assays read luminescence as a measure of living cells.

Data set [2] concerns HCC70. As to the kind of experiment: Synergistic antiproliferative activity against lapatinib pretreated human HCC70 cells assessed as combination index at ED50 measured after 72 hrs by celltiter-glo assay. The data set is classed as functional.
Data set [3] deals with MDA-MB-468. The data set can be described thus: Synergistic antiproliferative activity against human MDA-MB-468 cells assessed as combination index at ED75 measured after 72 hrs in presence of lapatinib by celltiter-glo assay. The data set is classed as functional.
Data set [4] relates to HCC70. As to the kind of experiment: Antitumor activity against human HCC70 cells xenografted in CB17/icr SCID mouse assessed as reduction in tumor volume at 120 mg/kg, po administered 3 times per week for 3 weeks and measured twice a week during compound dosing by caliper method. The data set is classed as functional, organism-based. In a few lines: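 Female C.B-17/ICR-scid mice were given s.c. HCC70 cells in 50% Matrigel/50% PBS in the left flank. They were randomized at a mean tumor size of 0.2 cm³, n = 5 per group. Lapatinib (distilled water) was given at 100 mg/kg po, 5 d/wk for 3 wk. MK-2206 (30% Captisol) was given at 120 mg/kg po, 3×/wk, 2 h after lapatinib. Calipers twice weekly; volume = […] × 0.5.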

Data set [5] has as its target RAC-alpha serine/threonine-protein kinase (Homo sapiens) (UniProt P31749). The data set can be described thus: Inhibition of AKT phosphorylation at S473 residue in human NCI-H1993 cells at 3 umol/L measured after 4 to 24 hrs in presence of carboplatin by MSD assay. Conditions: time 4-24 hrs.
Data set [6] deals with HCC1954. As to the kind of experiment: Synergistic antiproliferative activity against human HCC1954 cells assessed as combination index at ED90 treated 24 hrs prior to lapatinib and measured after 72 hrs by celltiter-glo assay. As to conditions: time 96 hrs. The class given is functional.
The subject of data set [7] is A-431. The data set can be described thus: Synergistic antiproliferative activity against human A-431 cells assessed as combination index at ED75 measured after 72 hrs in presence of erlotinib by celltiter-glo assay. The class given is functional. In a few lines: (§2)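 Cells were seeded at 2–3 × 10³ per well in RPMI 1640 with 10% FBS. At 24 h, MK-2206 and the partner drug were added simultaneously at constant concentration ratios spanning each agent's IC₅₀, for 72 h. Growth was read as cellular ATP by CellTiter-Glo. CI was taken from median-effect plots of each agent alone and in combination (Chou–Talalay), at ED₅₀, ED₇₅ and ED₉₀.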

In data set [8] the test system is NCI-H460. As to the kind of experiment: Synergistic antiproliferative activity against human NCI-H460 cells assessed as combination index at ED90 measured after 72 hrs in presence of carboplatin by celltiter-glo assay. The data set is classed as functional.
Data set [9] concerns MDA-MB-468. As to the kind of experiment: Synergistic antiproliferative activity against lapatinib pretreated human MDA-MB-468 cells assessed as combination index at ED50 measured after 72 hrs by celltiter-glo assay. The data set is classed as functional.
Data set [10] relates to NCI-H1703. As to the kind of experiment: Synergistic antiproliferative activity against human NCI-H1703 cells assessed as combination index at ED25 to ED90 measured after 72 hrs in presence of carboplatin by celltiter-glo assay. The data set is classed as functional.
Data set [11] concerns the target RAC-alpha serine/threonine-protein kinase (Homo sapiens) (UniProt P31749). The data set can be described thus: Inhibition of AKT in human HCC70 cells assessed as reduction in S6 phosphorylation at S240/S244 residues at 1 umol/L by Western blot analysis. The class given is cell-based. Conditions: dose 1.0 µmol/L, time 3-24 hrs. The method, boiled down:
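HCC70 cells at ~70% confluence were exposed to 10 µmol/L lapatinib, 1 µmol/L MK-2206, or both, for 0, 3, 6, 12 or 24 h. Lysates were prepared in Triton X-100/Tris buffer (pH 7.5) with protease and phosphatase inhibitors. Immunoblots after SDS-PAGE and nitrocellulose transfer were probed for pAkt and pS6.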

For data set [12] the target is unchanged. The data set can be described thus: Inhibition of AKT in human HCC827 cells assessed as reduction in PRAS40 phosphorylation at T246 residue at 5 umol/L measured after 5 hrs by Western blot analysis. The data set is classed as cell-based. As to conditions: dose 5.0 µmol/L.
Data set [13] concerns MDA-MB-453. As to the kind of experiment: Synergistic antiproliferative activity against human MDA-MB-453 cells assessed as combination index at ED75 measured after 72 hrs in presence of docetaxel by celltiter-glo assay. The class given is functional. The method, boiled down:
as §1

The test system of data set [14] is NCI-N87. As to the kind of experiment: Synergistic antiproliferative activity against human NCI-N87 cells assessed as combination index at ED75 treated 24 hrs prior to lapatinib and measured after 72 hrs by celltiter-glo assay. The class given is functional. Conditions: time 96 hrs.
A short description of data set [15]: Toxicity in human PC-3 cells xenografted CD1 nude mouse assessed as body weight loss at 120 mg/kg, po administered 3 times per week for 2 weeks measured on day 15. The class given is organism-based. As to conditions: in vivo, 360 h, time 15 day. In a few lines:
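Male CD1-nude mice with s.c. PC-3 tumours (50% Matrigel/50% PBS, left flank), randomized at mean 0.2 cm³, n=5/group, treated from 25 d post-implant. Body weight monitored versus vehicle-only controls.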

Data set [16] relates to HCC1954. As to the kind of experiment: Synergistic antiproliferative activity against lapatinib pretreated human HCC1954 cells assessed as combination index at ED90 measured after 72 hrs by celltiter-glo assay. The data set is classed as functional.
In data set [17] the test system is A2780. As to the kind of experiment: Induction of apoptosis in carboplatin pretreated human A2780 cells assessed as increase in caspase-3/7 activity measured after 24 hrs by caspase-glo 3/7 assay. The data set is classed as functional, cell-based. Conditions: dose 0.0625-1 µM.
Data set [18] deals with A2780. The data set can be described thus: Synergistic antiproliferative activity against human A2780 cells assessed as combination index at ED50 measured after 72 hrs in presence of camptothecin by celltiter-glo assay. The class given is functional. In a few lines: as §2
Data set [19] has as its system SK-OV-3. As to the kind of experiment: Synergistic antiproliferative activity against lapatinib pretreated human SK-OV-3 cells assessed as combination index at ED75 measured after 72 hrs by celltiter-glo assay. The data set is classed as functional.
For data set [20], the system named is HCC70. The data set can be described thus: Synergistic antiproliferative activity against human HCC70 cells assessed as combination index at ED75 measured after 72 hrs in presence of lapatinib by celltiter-glo assay. The class given is functional. In a few lines:
as §1

For data set [21], the system named is NCI-H23. The data set can be described thus: Synergistic antiproliferative activity against human NCI-H23 cells assessed as combination index at ED90 measured after 72 hrs in presence of erlotinib by celltiter-glo assay. The data set is classed as functional.
In data set [22] the test system is NCI-H661. As to the kind of experiment: Synergistic antiproliferative activity against human NCI-H661 cells assessed as combination index at ED25 to ED90 measured after 72 hrs in presence of carboplatin by celltiter-glo assay. The class given is functional.
Data set [23] deals with A2780. The data set can be described thus: Synergistic antiproliferative activity against human A2780 cells assessed as combination index at ED90 measured after 72 hrs in presence of camptothecin by celltiter-glo assay. The class given is functional. The method, boiled down:
as §2

A short description of data set [24]: Toxicity in human NCI-H292 cells xenografted CD-1 mouse assessed as weight loss at 120 mg/kg, po administered 3 times per week for 2 weeks starting 2 hrs post-erlotinib treatment and measured during compound dosing. The class given is organism-based. Conditions: in vivo, 336 h. In a few lines: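 NCI-H292 cells in 50% Matrigel/PBS injected s.c. into flank of female CD1-nude mice; dosing began after 2 wk at mean tumour 0.2 cm³, n = 5/group. […] Body weight and signs monitored; treatment ended day 16.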
A general note: In xenograft studies the graft and the host belong to different species.

Active and inactive are the calls of the source. No cut-off for these calls is given here.

Chain of RAC-alpha serine/threonine-protein kinase (Homo sapiens) (P31749 whole entry): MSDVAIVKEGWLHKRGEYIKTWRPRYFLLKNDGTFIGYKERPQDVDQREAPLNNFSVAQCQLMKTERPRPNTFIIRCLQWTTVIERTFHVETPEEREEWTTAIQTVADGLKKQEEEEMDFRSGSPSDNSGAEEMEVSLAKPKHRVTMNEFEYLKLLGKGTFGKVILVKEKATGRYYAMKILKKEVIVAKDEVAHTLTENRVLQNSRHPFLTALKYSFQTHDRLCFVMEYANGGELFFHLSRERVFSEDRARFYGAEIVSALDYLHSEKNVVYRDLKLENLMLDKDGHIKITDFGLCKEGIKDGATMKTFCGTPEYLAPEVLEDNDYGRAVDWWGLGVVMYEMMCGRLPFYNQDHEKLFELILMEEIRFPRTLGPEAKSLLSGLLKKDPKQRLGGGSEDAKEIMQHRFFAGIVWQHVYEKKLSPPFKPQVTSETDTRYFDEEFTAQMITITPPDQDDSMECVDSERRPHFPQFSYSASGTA

For the molecule `Cl.NC1(c2ccc(-c3nc4ccn5c(=O)[nH]nc5c4cc3-c3ccccc3)cc2)CCC1`, the CI90 in [1] was determined as 0.7; in [6] it was 0.18; in data set [8] it was 0.37; in [16], 0.18; in data set [21], 0.68; in data set [23], 0.29. Further, the CI50 is listed as 0.18 in data set [2], 0.18 in [9] and 0.56 in data set [18]. For the same molecule, the CI75 in [3] stood at 0.25; in data set [7] it was 0.21; in [13] it was 0.6; in data set [14], 0.18; in data set [19] it was 0.18; in data set [20] it was 0.28. Besides, the outcome in [4] was Active. Further, the inhibition result in data set [5] and in [12] was “Active” throughout. Moreover, the CI was 0.53 in [10] and 0.37 in data set [22]. Moreover, in data set [11], the inhibition entry was “Dose-Dependent Effect”. For the same molecule, the Activity entry in [15] is “Non-Toxic”; in data set [17], “Dose-Dependent Effect”; in data set [24] it was “Toxic”.
